The results in this text go back to ChEMBL document CHEMBL1132592, “Synthesis of novel 2-benzothiopyran and 3-benzothiepin derivatives and their stimulatory effect on bone formation” (J Med Chem, 1999).

For one assay, the target named is T1, Alkaline phosphatase, tissue-nonspecific isozyme (Rattus norvegicus) (UniProt P08289).
T1 sequence (whole entry): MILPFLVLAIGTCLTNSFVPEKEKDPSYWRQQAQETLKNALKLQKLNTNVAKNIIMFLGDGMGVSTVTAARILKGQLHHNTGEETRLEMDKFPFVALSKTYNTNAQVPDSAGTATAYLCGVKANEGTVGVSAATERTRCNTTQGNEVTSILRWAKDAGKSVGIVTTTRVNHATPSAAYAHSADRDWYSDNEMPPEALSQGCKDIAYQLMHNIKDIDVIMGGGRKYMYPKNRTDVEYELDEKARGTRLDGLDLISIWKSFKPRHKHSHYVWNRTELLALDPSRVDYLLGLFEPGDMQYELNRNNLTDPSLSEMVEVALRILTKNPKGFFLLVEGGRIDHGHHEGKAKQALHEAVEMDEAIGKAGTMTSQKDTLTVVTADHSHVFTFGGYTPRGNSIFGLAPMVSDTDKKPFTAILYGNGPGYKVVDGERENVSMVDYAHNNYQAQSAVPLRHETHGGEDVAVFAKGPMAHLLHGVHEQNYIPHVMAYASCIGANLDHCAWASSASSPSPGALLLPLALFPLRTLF
Description: Effect of 10E-5 M compound on alkaline phosphatase activity in culture of rat bone marrow stromal cells. It counts as tissue-based. In outline: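 Femoral marrow stromal cells from 7-week-old male Sprague-Dawley rats. Primary culture 1 week in α-MEM (10 mM HEPES pH 7.0, 15% FBS, 2 mM glutamine, 50 μg/mL ascorbate, 10 mM β-glycerophosphate, 10^-7 M dexamethasone), 37 °C, 5% CO2. Subcultured at 4 × 10^4 cells/well; compound (10 mM stock in EtOH-DMSO 1:1 or DMF) from day 1 to day 10-14, medium changed every other day. Lysate ALP (Lowry method) in nmol/min/well; mean ± SE, n = 5–10.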
`CCOP(=O)(Cc1ccc(NC(=O)[C@@H]2Cc3cc(OC)c(OC)cc3C(=O)CS2)cc1)OCC` displayed an ALP activity of 770.
Still for that read-out and setting: under `CCOP(=O)(Cc1ccc(NC(=O)C2Cc3cc(OC)c(OC)cc3C(=O)CS2)cc1)OCC` (racemic) stands 1910.

The target of a further assay is T1, Alkaline phosphatase, tissue-nonspecific isozyme (Rattus norvegicus). Description: Effect of 10E-7 M compound on alkaline phosphatase activity compared to control in culture of rat bone marrow stromal cells. In outline: (§1)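 Rat femoral marrow stromal cells subcultured at 4 × 10^4 cells/well in α-MEM with 15% FBS, ascorbate, 10 mM β-glycerophosphate and 10^-7 M dexamethasone. Compound added day 1 to day 10-14, medium refreshed every other day. Lysate ALP (Lowry method) given as fold of control; n = 5–10; Student's t-test.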
In turn, `COP(=O)(OC)c1ccc(NC(=O)C2SCC(=O)c3cc(C4CCCCC4)ccc32)cc1` (stereo not drawn) gave an ALP activity of 1.5.
For the molecule `COP(=O)(Cc1ccc(NC(=O)C2SCC(=O)c3cc(C4CCCCC4)ccc32)cc1)OC` (stereo not drawn), the ALP activity turned out to be 1.7.
As for `CCOP(=O)(CCc1ccc(NC(=O)C2SCC(=O)c3cc(C4CCCCC4)ccc32)cc1)OCC` (stereo not drawn), the ALP activity was determined as 1.5.
On to `CCCCOP(=O)(Cc1ccc(NC(=O)C2SCC(=O)c3cc(C4CCCCC4)ccc32)cc1)OCCCC` (stereo not drawn), for which the ALP activity came to 1.7.
Consider `CCOP(=O)(Cc1ccccc1NC(=O)C1SCC(=O)c2cc(C3CCCCC3)ccc21)OCC` (stereo not drawn), for which the ALP activity is 1.5.
On the same count and under the same terms, to `CCOP(=O)(OCC)c1ccc(NC(=O)C2SCC(=O)c3cc(C4CCCCC4)ccc32)cc1` (stereo not drawn) belongs 1.6; to `CCCOP(=O)(OCCC)c1ccc(NC(=O)C2SCC(=O)c3cc(C4CCCCC4)ccc32)cc1` (stereo not drawn), 1.5.
For the molecule `CC(C)OP(=O)(Cc1ccc(NC(=O)C2SCC(=O)c3cc(C4CCCCC4)ccc32)cc1)OC(C)C` (stereo not drawn), the ALP activity was determined as 2.

Another assay shares this target. Description: Effect on alkaline phosphatase activity compared to control in culture of rat bone marrow stromal cells, 10E-5 M concentration. It counts as tissue-based. The method, boiled down: as §1
Molecule `CC(C)OP(=O)(Cc1ccc(NC(=O)[C@H]2Cc3cc4c(cc3C(=O)[C@H](C)S2)OCO4)cc1)OC(C)C` returned an ALP activity of 3.9.
Consider `CCOP(=O)(Cc1ccc(NC(=O)[C@@H]2SCC(=O)c3cc(C4CCCCC4)ccc32)cc1)OCC`, for which the ALP activity was found to be 2.4.
Turning to `CCOP(=O)(Cc1ccc(NC(=O)[C@H]2Cc3cc4c(cc3C(=O)CS2)OCO4)cc1)OCC`, the ALP activity is 2.9.
The same measure, in the same setting: to `CCOP(=O)(Cc1ccc(NC(=O)[C@H]2Cc3cc4c(cc3C(=O)CS2)OCCO4)cc1)OCC` belongs 1.2; to `CCOP(=O)(Cc1ccc(NC(=O)[C@@H]2SCC(=O)c3cc(-c4ccc(Cl)cc4)ccc32)cc1)OCC`, 1.7; to `CCOP(=O)(CCc1ccc(NC(=O)[C@H]2Cc3cc4c(cc3C(=O)[C@H](C)S2)OCO4)cc1)OCC`, 1.9.
`CCOP(=O)(OCC)c1ccc(NC(=O)[C@H]2Cc3cc(C)c(C)cc3C(=O)CS2)cc1` came in with an ALP activity of 2.2.
`O=C1CS[C@@H](C(=O)Nc2ccc(Cl)cc2)c2cc3c(cc21)CCC3` registered an ALP activity of 1.3.
The same measure, in the same setting: under `CCOP(=O)(Cc1ccc(NC(=O)[C@H]2Cc3ccccc3C(=O)CS2)cc1)OCC` stands 1.5.
The same measure, in the same setting: to `CCOc1ccc(OCC)c(NC(=O)[C@@H]2SCC(=O)c3cc(C4CCCCC4)ccc32)c1` belongs 2.3; to `CCOP(=O)(Cc1ccc(NC(=O)[C@@H]2SCC(=O)c3cc(CC4CCCCC4)ccc32)cc1)OCC`, 2.
In turn, `O=C1CS[C@@H](C(=O)Nc2ccc(Cl)cc2)c2ccc(C3CCCCC3)cc21` yielded an ALP activity of 2.
As for `CCOP(=O)(Cc1ccc(NC(=O)[C@@H]2S[C@@H](C)C(=O)c3cc4c(cc32)OCO4)cc1)OCC`, the ALP activity amounted to 1.2.
The same measure, in the same setting: under `CCOP(=O)(Cc1ccc(NC(=O)[C@H]2Cc3cc(OC)c(OC)cc3C(=O)[C@H](C)S2)cc1)OCC` stands 2.3.
On the same count and under the same terms, under `C[C@@H]1S[C@@H](C(=O)Nc2nc(-c3ccccc3)cs2)c2cc3c(cc2C1=O)OCO3` stands 1.3; under `CC(C)Oc1ccc2c(=O)c(-c3ccccc3)coc2c1`, 1.6.
Turning to `CCOP(=O)(Cc1cccc(NC(=O)[C@H]2Cc3cc4c(cc3C(=O)[C@H](C)S2)OCO4)c1)OCC`, the ALP activity came to 1.8.
The same measure, in the same setting: to `CCOP(=O)(OCC)c1ccc(NC(=O)[C@@H]2SCC(=O)c3cc4c(cc32)CCC4)cc1` belongs 1.1; to `CCOP(=O)(OCC)c1ccc(NC(=O)[C@H]2Cc3cc4c(cc3C(=O)[C@H](C)S2)OCO4)cc1`, 1.8.
Molecule `CCOP(=O)(OCC)c1ccc(NC(=O)[C@@H]2SCC(=O)c3cc(C)c(C)cc32)cc1` registered an ALP activity of 1.5.
On to `Cc1ccc(NC(=O)[C@@H]2SCC(=O)c3cc(C4CCCCC4)ccc32)cc1`, for which the ALP activity came out at 1.7.
Take `CCOP(=O)(Cc1ccc(NC(=O)[C@@H]2SCC(=O)c3cc4c(cc32)OCO4)cc1)OCC`: the ALP activity amounted to 1.2.
Still for that read-out and setting: to `CCOP(=O)(Cc1ccc(NC(=O)[C@H]2Cc3ccc(Cl)cc3C(=O)CS2)cc1)OCC` belongs 1.1.
`CC1COP(=O)(Cc2ccc(NC(=O)[C@H]3Cc4cc5c(cc4C(=O)[C@H](C)S3)OCO5)cc2)OC1` (stereo partly drawn) had an ALP activity of 3.
Regarding `CCOP(=O)(CCNC(=O)[C@H]1Cc2cc3c(cc2C(=O)[C@H](C)S1)OCO3)OCC`, the ALP activity amounted to 1.1.
The molecule `CCOP(=O)(Cc1ccc(NC(=O)[C@H]2Cc3cc4c(cc3C(=O)[C@H](C(C)C)S2)OCO4)cc1)OCC` showed an ALP activity of 3.3.
The same measure, in the same setting: to `Cc1cc2c(cc1C)[C@H](C(=O)Nc1cccnc1)SCC2=O` belongs 1.3; to `CCOP(=O)(Cc1ccc(NC(=O)[C@@H]2SCC(=O)c3cc(OC)c(OC)cc32)cc1)OCC`, 2.5.
For `CCOP(=O)(Cc1ccc(NC(=O)[C@H]2Cc3cc(OC)c(OC)cc3C(=O)[C@H](CC)S2)cc1)OCC`, the ALP activity stood at 1.5.
Molecule `COc1cc2c(cc1OC)C(=O)CS[C@@H](C(=O)Nc1ccc(CP3(=O)OCC(C)CO3)cc1)C2` (stereo partly drawn) showed an ALP activity of 2.7.
On to `CCOP(=O)(Cc1ccc(NC(=O)[C@H]2Cc3ccc(C)cc3C(=O)[C@H](C)S2)cc1)OCC`, for which the ALP activity is 1.7.
Turning to `CCOP(=O)(OCC)c1ccc(NC(=O)[C@H]2Cc3cc(OC)c(OC)cc3C(=O)CS2)cc1`, the ALP activity worked out at 2.6.
Regarding `Cc1cc2c(cc1C)[C@H](C(=O)Nc1cnccn1)SCC2=O`, the ALP activity was determined as 1.3.
Consider `CCOP(=O)(Cc1ccc(NC(=O)[C@H]2Cc3ccc(C)cc3C(=O)[C@H](c3ccccc3)S2)cc1)OCC`, for which the ALP activity stood at 1.2.
For `CCOP(=O)(Cc1ccccc1NC(=O)[C@H]1Cc2cc3c(cc2C(=O)[C@H](C)S1)OCO3)OCC`, the ALP activity is 1.1.
As to `CCOP(=O)(Cc1ccc(NC(=O)[C@@H]2SCC(=O)c3cc(C)c(C)cc32)cc1)OCC`, the ALP activity was determined as 1.5.
Same read-out and setting: to `CCOP(=O)(Cc1ccc(NC(=O)[C@H]2Cc3cc(OC)c(OC)cc3C(=O)[C@H](C(C)C)S2)cc1)OCC` belongs 1.4; to `CCOP(=O)(Cc1ccc(NC(=O)[C@H]2Cc3cc4c(cc3C(=O)[C@H](CC)S2)OCO4)cc1)OCC`, 4.6.
Molecule `COP(=O)(Cc1ccc(NC(=O)[C@H]2Cc3cc4c(cc3C(=O)[C@H](C)S2)OCO4)cc1)OC` returned an ALP activity of 7.2.
In the case of `CCOP(=O)(Cc1ccc(NC(=O)[C@H]2Cc3ccc(C)cc3C(=O)CS2)cc1)OCC`, the ALP activity stood at 1.1.
In the case of `COc1cc2c(cc1OC)C(=O)CS[C@@H](C(=O)Nc1ccc(CP3(=O)OCCCCO3)cc1)C2`, the ALP activity came out at 2.8.
`COc1cc2c(cc1OC)[C@H](C(=O)Nc1ccc(Cl)cc1)SCC2=O` yielded an ALP activity of 1.3.

Another assay deals with T2, Alkaline phosphatase, tissue-nonspecific isozyme (Mus musculus) (UniProt P09242).
T2 sequence (whole entry): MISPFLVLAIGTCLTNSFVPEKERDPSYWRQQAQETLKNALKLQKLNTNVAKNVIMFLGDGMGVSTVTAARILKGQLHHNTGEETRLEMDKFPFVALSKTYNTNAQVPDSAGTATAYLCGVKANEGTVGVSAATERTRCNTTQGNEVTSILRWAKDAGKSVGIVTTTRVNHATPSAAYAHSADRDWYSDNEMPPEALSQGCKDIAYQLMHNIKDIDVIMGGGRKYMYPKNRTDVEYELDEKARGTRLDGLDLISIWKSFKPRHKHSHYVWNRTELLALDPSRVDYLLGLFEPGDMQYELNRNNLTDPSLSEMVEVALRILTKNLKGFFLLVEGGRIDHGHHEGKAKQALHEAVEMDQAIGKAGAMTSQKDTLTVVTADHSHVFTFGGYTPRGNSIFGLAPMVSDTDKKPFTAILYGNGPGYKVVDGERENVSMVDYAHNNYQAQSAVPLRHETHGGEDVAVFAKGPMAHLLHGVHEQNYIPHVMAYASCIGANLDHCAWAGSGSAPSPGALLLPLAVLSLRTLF
Description: Alkaline phosphatase stimulatory activity of 10E-5 M compound in culture of MC3T3-E1 in presence of 3 ng/mL of BMP. The method, boiled down: (§2)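 Mouse osteoblastic MC3T3-E1 cells, 3000 cells/well, grown 3 days in α-MEM with 10% FBS, then switched to α-MEM with 1% FBS plus compound, with or without recombinant Xenopus BMP-4/7 heterodimer (3 ng/mL), for 3 more days. ALP in lysate supernatant read as absorbance at 405 nm; mean ± SE, n = 6; Dunnett's test vs matching control.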
Regarding `CCOP(=O)(Cc1ccc(NC(=O)[C@H]2Cc3cc(OC)c(OC)cc3C(=O)CS2)cc1)OCC`, the ALP activity turned out to be 0.199.
For the molecule `CCOP(=O)(Cc1ccc(NC(=O)[C@@H]2Cc3cc(OC)c(OC)cc3C(=O)CS2)cc1)OCC`, the ALP activity amounted to 0.131.
In the case of `CCOP(=O)(Cc1ccc(NC(=O)C2Cc3cc(OC)c(OC)cc3C(=O)CS2)cc1)OCC` (racemic), the ALP activity stood at 0.169.

A further assay concerns the target T2, Alkaline phosphatase, tissue-nonspecific isozyme (Mus musculus). Description: Alkaline phosphatase stimulatory activity of 10E-5 M compound in culture of MC3T3-E1 in absence of BMP. The method, boiled down: as §2
As to `CCOP(=O)(Cc1ccc(NC(=O)[C@H]2Cc3cc(OC)c(OC)cc3C(=O)CS2)cc1)OCC`, the ALP activity worked out at 0.164.
`CCOP(=O)(Cc1ccc(NC(=O)[C@@H]2Cc3cc(OC)c(OC)cc3C(=O)CS2)cc1)OCC` returned an ALP activity of 0.12.
In turn, `CCOP(=O)(Cc1ccc(NC(=O)C2Cc3cc(OC)c(OC)cc3C(=O)CS2)cc1)OCC` (racemic) yielded an ALP activity of 0.143.
